Measurements taken from PMC11044220 (ACS Omega, 2024).

Columns and labels:
[1] = molecular target: EGFR-TK (Homo sapiens, UniProt P00533); assay: EGFR-TK enzyme assay; type: biochemical
[2] = tested on: Bcl2; assay: qRT-PCR for apoptotic markers: Bcl2; type: cell-based
[3] = tested on: HepG2 cells; assay: Cell cycle analysis by flow cytometry; type: cell-based, human; details: for percentage of cells at the G1 phase: IC50 concentration (4.23 μM), control 50.7%
In short: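 HepG2 cells were treated for 48 h with 4.23 μM test compound, alongside untreated controls. DNA content was analysed by FACS to give the percentage of cells in G1, S and G2/M. The pre-G1 fraction was scored as the apoptotic (DNA-fragmented) population. Fold changes were expressed relative to the untreated control.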

[4] = tested on: p53; assay: qRT-PCR for apoptotic markers: p53; type: cell-based
[5] = tested on: HepG2 cells; assay: Annexin V-FITC/PI dual staining apoptosis assay; type: cell-based, human
[6] = tested on: Bax; assay: qRT-PCR for apoptotic markers: Bax; type: cell-based
[7] = tested on: HepG2 cells; assay: Mitochondrial membrane potential; type: cell-based, human; details: HepG2, 48 h, 4.23 μM (IC50 concentration)
In short: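 Whole HepG2 cells were incubated with 4.23 μM test compound for 48 h, then labelled with a green fluorescent mitochondrial dye. The percentage of cells with depolarised mitochondrial membranes was measured and expressed as fold relative to untreated HepG2 cells.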

[8] = tested on: HepG2 liver cancer cell line; details: read-out: IC50 (μM) HepG2, MTT assay, mean of three independent replicates ± SE

EGFR-TK, sequence (P00533 25-1210): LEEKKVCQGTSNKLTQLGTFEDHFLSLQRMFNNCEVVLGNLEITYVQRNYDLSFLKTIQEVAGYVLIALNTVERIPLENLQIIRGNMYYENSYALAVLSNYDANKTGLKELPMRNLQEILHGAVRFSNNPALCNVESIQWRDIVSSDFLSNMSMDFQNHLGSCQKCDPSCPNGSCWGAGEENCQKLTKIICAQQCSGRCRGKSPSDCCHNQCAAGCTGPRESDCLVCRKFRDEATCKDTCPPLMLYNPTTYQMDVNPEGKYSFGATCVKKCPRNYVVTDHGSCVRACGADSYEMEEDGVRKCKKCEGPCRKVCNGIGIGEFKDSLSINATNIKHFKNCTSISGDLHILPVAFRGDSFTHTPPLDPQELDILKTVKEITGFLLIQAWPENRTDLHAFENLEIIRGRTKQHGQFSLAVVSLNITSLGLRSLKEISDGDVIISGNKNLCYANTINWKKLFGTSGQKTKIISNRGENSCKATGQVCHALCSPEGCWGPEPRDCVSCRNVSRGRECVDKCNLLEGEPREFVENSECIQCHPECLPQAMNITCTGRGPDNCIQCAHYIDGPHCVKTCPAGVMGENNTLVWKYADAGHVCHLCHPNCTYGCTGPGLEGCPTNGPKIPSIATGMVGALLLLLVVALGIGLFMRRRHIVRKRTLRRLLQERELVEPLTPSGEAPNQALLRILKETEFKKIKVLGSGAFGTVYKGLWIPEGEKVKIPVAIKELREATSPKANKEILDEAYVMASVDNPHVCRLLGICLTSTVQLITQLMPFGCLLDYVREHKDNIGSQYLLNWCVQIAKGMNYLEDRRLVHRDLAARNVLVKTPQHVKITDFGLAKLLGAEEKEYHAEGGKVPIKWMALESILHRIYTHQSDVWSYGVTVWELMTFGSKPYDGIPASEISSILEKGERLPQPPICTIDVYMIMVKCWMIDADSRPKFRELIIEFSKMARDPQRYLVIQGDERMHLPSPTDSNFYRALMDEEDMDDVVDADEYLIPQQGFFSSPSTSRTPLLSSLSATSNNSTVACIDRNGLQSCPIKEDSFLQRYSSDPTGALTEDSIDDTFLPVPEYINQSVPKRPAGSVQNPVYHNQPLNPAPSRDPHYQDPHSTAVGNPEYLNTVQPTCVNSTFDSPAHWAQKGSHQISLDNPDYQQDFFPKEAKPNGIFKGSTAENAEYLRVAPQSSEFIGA

IC50 [1]	IC50 [8]	Structure (SMILES)	Bcl2 level, fold change [2]	percentage of cells at the G1 phase ([3]; HepG2, 48 h)	cells at the pre-G1 phase ([3]; HepG2, 48 h, IC50 concentration, control 2.5%)	cell cycle arrest at the G1 phase, fold compared to untreated HepG2 control ([3]; HepG2, IC50 concentration)	p53 level, fold change compared with no treatment control [4]	total apoptotic cells (early and late apoptosis and necrosis) ([5]; HepG2, 48 h, IC50 concentration (4.23 μM), control 2.5%)	ratio of both early and late apoptosis ([5]; HepG2, IC50 concentration, control 0.7%)	Bax level, fold change compared with no treatment control [6]	decrease of MMP level, fold compared with untreated control HepG2 [7]
0.13 µM		O=C1/C(=C/c2ccc(F)cc2)N=C(c2ccccc2)N1c1ccc(S(=O)(=O)Nc2ncccn2)cc1 [compound 6, (Z)-4-(4-(4-Fluorobenzylidene)-5-oxo-2-phenyl-4,5-dihydro-1H-imidazol-1-yl)-N-(pyrimidin-2-yl)benzenesulfonamide]	0.38 fold	64.2%	55.5%	1.28 fold	4.7 fold	55.5%	44.8%	3.7 fold	2.84 fold
	5.89 ± 0.19 µM	O=C1NN(c2ccccc2)C(c2ccccc2)=N/C1=C\c1ccc(F)cc1 [compound 7, (Z)-5-(4-Fluorobenzylidene)-2,3-diphenyl-1,2-dihydro-1,2,4-triazin-6(5H)-one]									
		O=C(NN=C(c1ccccc1)c1ccccc1)/C(=C/c1ccc(F)cc1)NC(=O)c1ccccc1 [compound 5, (Z)-N-(3-(2-(Diphenylmethylene)hydrazinyl)-1-(4-fluorophenyl)-3-oxoprop-1-en-2-yl)benzamide]		64.2%							
